Columns and labels:
Assay type in all cases: functional
U-251 = assay: Growth inhibition of human U251 cells at 10 uM after 48 hrs by sulforhodamine B assay; details: U-251, 48 h, values are per cent of control
Malme-3M = assay: Growth inhibition of human MALME-3M cells at 10 uM after 48 hrs by sulforhodamine B assay; details: values are per cent of control
[1] = Growth inhibition of human UACC257 cells at 10 uM after 48 hrs by sulforhodamine B assay; details: UACC-257, 48 h, values are per cent of control
[2] = Growth inhibition of human NCI-ADR-RES cells at 10 uM after 48 hrs by sulforhodamine B assay; details: values are per cent of control
[3] = Growth inhibition of human SKOV3 cells at 10 uM after 48 hrs by sulforhodamine B assay; details: SK-OV-3, 48 h, values are per cent of control
[4] = Growth inhibition of human TK10 cells at 10 uM after 48 hrs by sulforhodamine B assay; details: TK-10, 48 h, values are per cent of control
[5] = Growth inhibition of human PC3 cells at 10 uM after 48 hrs by sulforhodamine B assay; details: PC-3, 48 h, values are per cent of control
MCF7 = assay: Growth inhibition of human MCF7 cells at 10 uM after 48 hrs by sulforhodamine B assay; details: MCF7, 48 h, values are per cent of control
T47D = assay: Growth inhibition of human T47D cells at 10 uM after 48 hrs by sulforhodamine B assay; details: values are per cent of control
MDA-MB-468 [6] = assay: Growth inhibition of human MDA-MB-468 cells at 10 uM after 48 hrs by sulforhodamine B assay; details: MDA-MB-468, 48 h, values are per cent of control
CCRF-CEM [7] = assay: Growth inhibition of human CCRF-CEM cells after 48 hrs by sulforhodamine B assay
Outline: (§1)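 Five-dose testing against a 60-line human tumor cell panel. GI50 is the drug concentration giving a 50% reduction in net protein increase relative to untreated control cells.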

[8] = Growth inhibition of human HL-60(TB) cells after 48 hrs by sulforhodamine B assay; details: HL-60, 48 h
Outline: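 Five-dose study across the 60-cell human tumour panel. GI50 is the drug concentration giving a 50% reduction in net protein increase relative to control cells.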

[9] = Growth inhibition of human MOLT4 cells after 48 hrs by sulforhodamine B assay; details: MOLT-4, 48 h
Outline: (§2)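 Five-dose concentration series run across a panel of 60 human tumour cell lines. GI50 is taken as the drug concentration giving a 50% reduction in net protein increase relative to untreated control cells.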

[10] = Growth inhibition of human RPMI8226 cells after 48 hrs by sulforhodamine B assay; details: RPMI-8226, 48 h; outline: as §2
NCI-H23 = assay: Growth inhibition of human NCI-H23 cells after 48 hrs by sulforhodamine B assay; details: NCI-H23, 48 h; outline: as §2
NCI-H522 [11] = assay: Growth inhibition of human NCI-H522 cells after 48 hrs by sulforhodamine B assay; details: NCI-H522, 48 h; outline: as §2
[12] = Growth inhibition of human COLO205 cells after 48 hrs by sulforhodamine B assay; details: COLO 205, 48 h; outline: as §1
[13] = Growth inhibition of human HCT15 cells after 48 hrs by sulforhodamine B assay; details: HCT-15, 48 h; outline: as §1
KM12 = assay: Growth inhibition of human KM12 cells after 48 hrs by sulforhodamine B assay; details: KM12, 48 h; outline: as §1
[14] = Growth inhibition of human SF268 cells after 48 hrs by sulforhodamine B assay; details: SF-268, 48 h; outline: as §2
[15] = Growth inhibition of human SF539 cells after 48 hrs by sulforhodamine B assay; details: SF-539, 48 h; outline: as §2
[16] = Growth inhibition of human SNB19 cells after 48 hrs by sulforhodamine B assay; details: SNB-19, 48 h; outline: as §2
M14 = assay: Growth inhibition of human M14 cells after 48 hrs by sulforhodamine B assay; details: M14, 48 h; outline: as §1
MDA-MB-435 = assay: Growth inhibition of human MDA-MB-435 cells after 48 hrs by sulforhodamine B assay; details: MDA-MB-435, 48 h; outline: as §1
SK-MEL-28 = assay: Growth inhibition of human SK-MEL-28 cells after 48 hrs by sulforhodamine B assay; details: SK-MEL-28, 48 h; outline: as §2
[17] = Growth inhibition of human UACC62 cells after 48 hrs by sulforhodamine B assay; details: UACC-62, 48 h
Outline: (§3)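 Five-dose testing across the 60-line human tumour cell panel. GI50 is the drug concentration that gives a 50% reduction in net protein increase relative to control cells.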

[18] = Growth inhibition of human OVCAR4 cells after 48 hrs by sulforhodamine B assay; details: OVCAR-4, 48 h; outline: as §2
[19] = Growth inhibition of human SKOV3 cells after 48 hrs by sulforhodamine B assay; details: SK-OV-3, 48 h; outline: as §2
[20] = Growth inhibition of human Caki1 cells after 48 hrs by sulforhodamine B assay; details: CAKI-1, 48 h; outline: as §1
CCRF-CEM [21] = assay: Growth inhibition of human CCRF-CEM cells at 10 uM after 48 hrs by sulforhodamine B assay; details: values are per cent of control
[22] = Growth inhibition of human HL-60(TB) cells at 10 uM after 48 hrs by sulforhodamine B assay; details: HL-60, 48 h, values are per cent of control
[23] = Growth inhibition of human MOLT4 cells at 10 uM after 48 hrs by sulforhodamine B assay; details: MOLT-4, 48 h, values are per cent of control
[24] = Growth inhibition of human RPMI8226 cells at 10 uM after 48 hrs by sulforhodamine B assay; details: RPMI-8226, 48 h, values are per cent of control
[25] = Growth inhibition of human HOP92 cells at 10 uM after 48 hrs by sulforhodamine B assay; details: HOP-92, 48 h, values are per cent of control
NCI-H522 [26] = assay: Growth inhibition of human NCI-H522 cells at 10 uM after 48 hrs by sulforhodamine B assay; details: NCI-H522, 48 h, values are per cent of control
[27] = Growth inhibition of human HCC2998 cells at 10 uM after 48 hrs by sulforhodamine B assay; details: HCC 2998, 48 h, values are per cent of control
[28] = Growth inhibition of human SF268 cells at 10 uM after 48 hrs by sulforhodamine B assay; details: SF-268, 48 h, values are per cent of control
[29] = Growth inhibition of human UO31 cells after 48 hrs by sulforhodamine B assay; details: UO-31, 48 h; outline: as §3
[30] = Growth inhibition of human PC3 cells after 48 hrs by sulforhodamine B assay; details: PC-3, 48 h; outline: as §2
MDA-MB-231 = assay: Growth inhibition of human MDA-MB-231 cells after 48 hrs by sulforhodamine B assay; details: MDA-MB-231, 48 h; outline: as §1
[31] = Growth inhibition of human Hs 578T cells after 48 hrs by sulforhodamine B assay; outline: as §1
MDA-MB-468 [32] = assay: Growth inhibition of human MDA-MB-468 cells after 48 hrs by sulforhodamine B assay; details: MDA-MB-468, 48 h; outline: as §1
[33] = Growth inhibition of human OVCAR3 cells at 10 uM after 48 hrs by sulforhodamine B assay; details: OVCAR-3, 48 h, values are per cent of control

Structure (SMILES): COc1ccc(/C(C#N)=C/c2ccc3c(c2)OCCO3)cc1
- growth, % of control at 10 µM (U-251): 36.3%
- growth, % of control at 10 µM (Malme-3M): 64.6%
- growth, % of control at 10 µM [1]: 76.7%
- growth, % of control at 10 µM [2]: 34.4%
- growth, % of control at 10 µM [3]: 81%
- growth, % of control at 10 µM [4]: 65.2%
- growth, % of control at 10 µM [5]: 70.9%
- growth, % of control at 10 µM (MCF7): 24.4%
- growth, % of control at 10 µM (T47D): 40.4%
- growth, % of control at 10 µM (MDA-MB-468 [6]): 14.8%
- GI50 (CCRF-CEM [7]): > 100000 nM
- GI50 [8]: > 100000 nM
- GI50 [9]: > 100000 nM
- GI50 [10]: > 100000 nM
- GI50 (NCI-H23): > 100000 nM
- GI50 (NCI-H522 [11]): > 100000 nM
- GI50 [12]: > 100000 nM
- GI50 [13]: 2100 nM
- GI50 (KM12): 4260 nM
- GI50 [14]: > 100000 nM
- GI50 [15]: 73100 nM
- GI50 [16]: > 100000 nM
- GI50 (M14): 3870 nM
- GI50 (MDA-MB-435): 510 nM
- GI50 (SK-MEL-28): > 100000 nM
- GI50 [17]: 8680 nM
- GI50 [18]: 24900 nM
- GI50 [19]: > 100000 nM
- GI50 [20]: > 100000 nM
- growth, % of control at 10 µM (CCRF-CEM [21]): 58.7%
- growth, % of control at 10 µM [22]: 38%
- growth, % of control at 10 µM [23]: 32.2%
- growth, % of control at 10 µM [24]: 80.8%
- growth, % of control at 10 µM [25]: 89%
- growth, % of control at 10 µM (NCI-H522 [26]): 39.3%
- growth, % of control at 10 µM [27]: 55.7%
- growth, % of control at 10 µM [28]: 71.9%
- GI50 [29]: > 100000 nM
- GI50 [30]: > 100000 nM
- GI50 (MDA-MB-231): 69300 nM
- GI50 [31]: > 100000 nM
- GI50 (MDA-MB-468 [32]): 4290 nM

Structure (SMILES): N#C/C(=C\c1cc2ccccc2s1)c1ccc2c(c1)OCO2
- growth, % of control at 10 µM (U-251): 18.4%
- growth, % of control at 10 µM (Malme-3M): 55.1%
- growth, % of control at 10 µM [1]: 72.8%
- growth, % of control at 10 µM [33]: -29.5%
- growth, % of control at 10 µM [2]: -1.9%
- growth, % of control at 10 µM [3]: 20.7%
- growth, % of control at 10 µM [4]: 42.7%
- growth, % of control at 10 µM [5]: 25.8%
- growth, % of control at 10 µM (MCF7): 16.3%
- growth, % of control at 10 µM (T47D): 70.4%
- growth, % of control at 10 µM (MDA-MB-468 [6]): 14.1%
- GI50 (CCRF-CEM [7]): 50 nM
- GI50 [8]: 30 nM
- GI50 [9]: 70 nM
- GI50 [10]: 190 nM
- GI50 (NCI-H23): 320 nM
- GI50 (NCI-H522 [11]): 20 nM
- GI50 [12]: 30 nM
- GI50 [13]: 40 nM
- GI50 (KM12): 50 nM
- GI50 [14]: 1640 nM
- GI50 [15]: 40 nM
- GI50 [16]: 230 nM
- GI50 (M14): 40 nM
- GI50 (MDA-MB-435): 20 nM
- GI50 (SK-MEL-28): 240 nM
- GI50 [17]: 60 nM
- GI50 [18]: 1270 nM
- GI50 [19]: 60 nM
- GI50 [20]: 50 nM
- growth, % of control at 10 µM (CCRF-CEM [21]): 16.8%
- growth, % of control at 10 µM [22]: 0.5%
- growth, % of control at 10 µM [23]: 17.4%
- growth, % of control at 10 µM [24]: 9.3%
- growth, % of control at 10 µM [25]: 60.8%
- growth, % of control at 10 µM (NCI-H522 [26]): -20.5%
- growth, % of control at 10 µM [27]: 6.4%
- growth, % of control at 10 µM [28]: 23.8%
- GI50 [29]: 80 nM
- GI50 [30]: 60 nM
- GI50 (MDA-MB-231): 180 nM
- GI50 [31]: 80 nM
- GI50 (MDA-MB-468 [32]): 380 nM

From ChEMBL document CHEMBL3792365, “Dioxol and dihydrodioxin analogs of 2- and 3-phenylacetonitriles as potent anti-cancer agents with nanomolar activity against a variety of human cancer cells” (2016)
